From ChEMBL document CHEMBL4513216, “Probing the Open Global Health Chemical Diversity Library for Multistage-Active Starting Points for Next-Generation Antimalarials” (ACS Infect Dis, 2020)

Assay: Toxicity liver stage against HepG2, at 10uM
Assay type: cell-based
Set-up: test concentration 10 uM, cell line HepG2-A16-CD81EGFP
Settings: human, HepG2-A16-CD81EGFP cells; read-out: INHIBITION
Procedure, shortened: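 Uninfected HepG2-A16-CD81EGFP cells, 3 × 10^3 per well, 1536-well, plated on prespotted compound at 10 μM final, parasite-free screening media added to match infected plates; puromycin 10 μM positive, DMSO 0.5% negative; run in parallel with 48 h PbLuc assay at 37 °C, 5% CO2; viability by CellTiter-Glo luminescence, normalized to controls.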

| SMILES | cytotoxicity at 10 µM [%] |
| --- | --- |
| CC(C)(C)n1ncc2c(=O)[nH]c(N3CCN(CC(F)F)CC3)nc21 | -7.8 |
| Cn1cc(C[C@H]2[C@@H](O)CCN2C(=O)C2CCC2)cn1 | -7.44 |
| CN(c1ncc(S(N)(=O)=O)s1)C1CCC1 | 4.13 |
| COC(=O)N(C)CCCC(=O)Nc1[nH]nc(-c2ccncc2)c1C | -0.946 |
| COC(=O)c1cccn1C1CCN(C(=O)c2cc(F)ccc2F)CC1 | -9.62 |
| CN(C)C(=O)N1CCO[C@@H]2CC(COCc3cccnc3)C[C@H]21 (stereo partly specified) | 8.61 |
| COC(=O)c1sccc1S(=O)(=O)N1CCC(Oc2cccc(C)n2)CC1 | 6.48 |
| Cn1ccnc1CN1C[C@@H](CN2CCCCC2)[C@@H](CO)C1 | 11.7 |
| CN(C)CCN1CCC2(CCN(C(=O)c3cccc(F)c3)CC2)C1=O | -6.19 |
| CCOC(=O)N1CCN(c2nc(NC3CC3)c3ccccc3n2)CC1 | -0.529 |
| CCOCCCNC(=O)NCc1c(C)nn(C)c1C | -5.28 |
| CC(C)(C)c1nccc(N2CCN(C3CCS(=O)(=O)C3)CC2)n1 (stereo unspecified) | 1.05 |
| COc1ncccc1C(=O)N1CC[C@H]2C[C@@H](c3nccs3)O[C@@H]2C1 | -0.123 |
| Cc1ncc(C(=O)N2CCCC2c2c(C)nn(C)c2C)s1 (stereo unspecified) | 1.51 |
| O=C(CCc1ccco1)Nc1ncn(CC(=O)N2CCCCCC2)n1 | -2.29 |
| COC[C@@]12CCO[C@@H]1CCN(C(=O)Cc1ccccc1F)C2 | -7.27 |
| O=C(Cc1ccccc1Cl)Nc1cc(N2CCCC2)ncn1 | -2.46 |
| O=C(Cn1cccn1)N1CCC(Oc2cnccn2)CC1 | 7.11 |
| COc1ccc(CN2CCn3cc(CN4CCN(C)CC4)nc3C2)cc1 | -0.00161 |
| Cc1ccc([C@]2(O)CC[C@H]3CN(Cc4cccc(Cl)c4Cl)C[C@H]32)nc1 | 9.42 |
| NC(=O)NCC1CCCCN1C(=O)c1cccc(C(F)(F)F)c1 (stereo unspecified) | -7.32 |
| CN(C)C(=O)N1CCCn2nc(CNC(=O)CCc3ccsc3)cc2C1 | -1.77 |
| O=C(O)c1cc(S(=O)(=O)Nc2cc(F)ccc2F)cc2c1OCCO2 | -7.42 |

| SMILES | cytotoxicity at 10 µM [%] |
| --- | --- |
| c1ccc(NCc2cn3c(n2)CNCC3)nc1 | 9.28 |
| CCc1nc(N2CCC3(CC2)OCCCC3O)ncc1C (stereo unspecified) | 7.41 |
| CC(C)(C)NC(=O)NC(=O)COc1nc(C(C)(C)C)no1 | -1.62 |
| O=C(c1ccc2nccn2c1)N1CCCC1c1noc(C2CC2)n1 (stereo unspecified) | -4.68 |
| CC(=O)N1CCC2(C1)CN(C(=O)C1CCOC1)C2 (stereo unspecified) | 4.88 |
| CC(=O)N1CCC2(CC1)C(=O)N(c1cccnc1)c1ccc(F)cc12 | 10.6 |
| COC(=O)c1ccccc1NS(=O)(=O)c1c(C)nn(C)c1C | -4.12 |
| COCCC(=O)N1CCCC(c2noc3nc(C)cc(C(F)(F)F)c23)C1 (stereo unspecified) | -19.9 |
| Cc1cc(C(F)(F)F)nn1C(C)C(=O)Nc1ccc(Cl)cn1 (stereo unspecified) | 11.6 |
| CC(C)(C)c1ccc(OCC(=O)O)c(CN2C[C@H]3CC(O)C[C@H]3C2)c1 (stereo partly specified) | 3.46 |
| O=C1NCCCCC1SCc1coc(-c2ccc(F)cc2)n1 (stereo unspecified) | 47.5 |
| COc1c(CNCc2ccc(N3CCCC3)nc2)c(C(C)C)nn1C | -11.5 |
| Cc1cc(C)n(CC2CCCN2C(=O)c2cnn(C)c2C2CC2)n1 (stereo unspecified) | -0.489 |
| O=C(c1cc2c(s1)CCCC2)N1CCCC1Cn1cccn1 (stereo unspecified) | -11.9 |
| CN(C)C(=O)N1CCOCC2(CCN(c3ccccn3)C2)C1 (stereo unspecified) | 1.6 |
| CCn1cc2c(n1)CN(S(=O)(=O)c1ccc(C)cc1)CC2COC (stereo unspecified) | 5.77 |
| Cc1cc(F)ccc1-n1cc(O)c(C(=O)NCC2(O)CCC2)n1 | 0.477 |
| COc1ccc(CNc2cnn(C)c(=O)c2Cl)cc1 | -3.45 |
| COCCCN1CC2(CCN(Cc3cc(C(C)C)no3)CC2)CC1=O | -3.79 |
| CSC(C)C(=O)NCCCc1cc(N)n(-c2ccccc2)n1 (stereo unspecified) | 3.25 |
| Cc1cccc(CN2CCC3(CCCN(C(=O)N(C)C)C3)C2=O)n1 (stereo unspecified) | 1.44 |
| O=C(C1CCCOC1)N1CCCc2ccccc21 (stereo unspecified) | 10.1 |
| Cc1ccc(-c2cnn(CC(=O)NC(C)C)c2)cc1 | 0.724 |

| SMILES | cytotoxicity at 10 µM [%] |
| --- | --- |
| Clc1snnc1CN1CCCCC1Cn1cncn1 (stereo unspecified) | -0.575 |
| CN1CCOC(CNC(=O)C2(c3cccc(Cl)c3)CC2)C1 (stereo unspecified) | -3.03 |
| COC(=O)c1cccc(S(=O)(=O)NC(=O)c2ccccc2F)c1 | 5.79 |
| O=S1(=O)NC(c2ccnc(N3CCCCC3)n2)=Nc2ccccc21 | 18.3 |
| CS(=O)(=O)Nc1cccc(CNC(=O)c2cccs2)c1 | 3.86 |
| CCC(=O)N1CC[C@H]2C(=O)N(Cc3ccc(OC)cc3)CCO[C@H]2C1 | -114 |
| Cc1ccnn1CC(=O)N1CCN(C2CCc3ccccc3C2)CC1 (stereo unspecified) | -131 |
| Cn1c(=O)[nH]c(=O)n2c(CC(=O)Nc3ccc(Cl)c(Cl)c3)cnc12 | 3.82 |
| Cc1cc(C)n(CCCN(C)C(=O)C2COc3ccccc3C2)n1 (stereo unspecified) | -5.95 |
| CS(=O)(=O)N[C@@H]1CCO[C@]2(CCN(C(=O)c3cnccn3)C2)C1 | 1.98 |
| Cc1ccc(Nc2nccc(C3CCCN(CC(=O)N(C)C)C3)n2)nc1 (stereo unspecified) | -2.09 |
| COCCCNC(=O)NCc1ccc(N2CCOC(C)C2)nc1 (stereo unspecified) | -5.82 |
| O=C(CC1CCCC1)N1CCOC(c2nc(-c3ncccn3)no2)C1 (stereo unspecified) | -13.2 |
| COCCN1C[C@H]2CN(C(=O)NCc3ccccc3)CCN2C1=O | 2.08 |
| CC(C)c1noc(CCCC(=O)NCCOc2ccccc2)n1 | 1.03 |
| CC(=O)N1CCCN(c2nccc(-c3c(C)nn(C)c3C)n2)CC1 | 9.21 |
| CNC(=O)C1CCCCN1C(=O)c1cn(CCOC)c2ccccc12 (stereo unspecified) | -0.408 |
| O=C(O)c1cc(-c2cncnc2)cc(S(=O)(=O)N2CCCCCC2)c1 | 5.38 |
| Cc1nc(CN2CCCC2c2c(C)nn(C)c2Cl)no1 (stereo unspecified) | 1.85 |
| Brc1cccc(-c2noc(C3COCCO3)n2)c1 (stereo unspecified) | 8.71 |
| Cc1cc(=O)n(C)cc1NC(=O)CC1CCC1 | -9.64 |
| COCCNC(=O)C1CN(Cc2cccc(C)n2)Cc2ccnn2C1 (stereo unspecified) | -79.2 |
| COc1ccccc1C(=O)N(C)Cc1ncc(C)c(OC)c1C | 5.37 |

| SMILES | cytotoxicity at 10 µM [%] |
| --- | --- |
| O=C(c1ccccn1)C1CCCN(c2nccc(CCC(F)(F)F)n2)C1 (stereo unspecified) | -4.27 |
| CC1(C(=O)NCCc2ccc(F)cc2)CCOCC1 | 5.42 |
| O=C(NCCc1cccnc1)C1CCCN(Cc2ccco2)C1 (stereo unspecified) | -3.98 |
| O=C(c1cc[nH]n1)N1CCCC(c2cccc(-n3ccnc3)n2)C1 (stereo unspecified) | 6.88 |
| CCc1nnc2n1CCN(Cc1csc(Cc3ccccc3)n1)C2 | -25 |
| O=C(NC1CC1)N1CCCC2(CCCCN2)C1 (stereo unspecified) | 8.77 |
| CN(C)c1ccc(CC2CCN(c3cnccn3)CC2)nn1 | 2.29 |
| CNC(=O)C1(CCCc2ccccn2)CCN1Cc1coc(C)n1 (stereo unspecified) | 19.7 |
| CC(C)C(NC(=O)NCCNc1cnccn1)c1cccs1 (stereo unspecified) | 0.0264 |
| CN(Cc1nnc(C2CC2)o1)C1CCN(CCCc2cnn(C)c2)C1 (stereo unspecified) | 5.27 |
| CCCc1ncc(CNC2(c3ccc(Cl)cc3)CC2)cn1 | -31.6 |
| CC(C)(CNC(=O)CCOc1cccc(F)c1)C(N)=O | -0.704 |
| CCn1c(CC2CCN(S(=O)(=O)c3cccs3)CC2)nn(C)c1=O | 3.63 |
| O=C(O)c1ccccc1CN1CCC(c2ccnc3ccnn23)CC1 | -37.8 |
| O=C(CNC(=O)N1CCc2c([nH]c3ccc(Cl)cc23)C1)NC1CCCC1 | -2.91 |
| Clc1ccccc1C1(c2ccnc(C3CCCC3)n2)CCNCC1 | 18.2 |
| Cc1cc2n(n1)CC(CNC1CCN(Cc3ccccc3C)CC1)CN2 (stereo unspecified) | 3.69 |
| COCCN(Cc1ccccc1)Cc1csc(-c2ncccn2)n1 | 3.78 |
| O=S(=O)(N1CCCC1)N1CC(c2ccnc(Nc3ccccn3)n2)C1 | 11.8 |
| CCOC(=O)CCNC(=O)c1cc(Cl)cc2cccnc12 | 15 |
| Cc1ccc(N2CC[C@H]3OCC[C@@]3(C(=O)N(C)C)C2)nn1 | 1.11 |
| Cc1noc(C)c1CN1C[C@@H](N(C)Cc2ccco2)[C@H]2OCCC[C@H]21 | -70.9 |
| O=C1C(Sc2cnn[nH]2)CCCN1c1ccccc1F (stereo unspecified) | 24.9 |

| SMILES | cytotoxicity at 10 µM [%] |
| --- | --- |
| N#Cc1c(Cl)nsc1NCc1cccnc1OC1CCCC1 | 27.1 |
| CCCn1cc2c(C(F)F)cc(SCC(=O)O)nc2n1 | -10.9 |
| CC(C)c1nc(C2CCCN(C(=O)CS(=O)(=O)C(C)C)C2)no1 (stereo unspecified) | 8.75 |
| CCn1c2c(ccc1=O)CC(N)CC2 (stereo unspecified) | -1.72 |
| CN(C)CCNC(=O)CCC1CCN(C(=O)c2ccc(O)cn2)CC1 | 1.23 |
| COc1ccc(N2CCC(C(=O)/N=c3/[nH]ccs3)CC2)nn1 | -13.6 |
| CC(C)c1nn(C)c(N(C)C)c1CNC(C)c1ccccc1F (stereo unspecified) | -2.97 |
| O=C(O)c1sccc1Oc1ccc(NC(=O)C2CC2)cc1 | -4.77 |
| COC(=O)CC(c1ccc(OC)c(OC)c1)c1oc(C)cc(=O)c1O (stereo unspecified) | 16.8 |
| Cc1cc(N(C)C)cc(C2CCN(S(=O)(=O)c3cccnc3)C2)n1 (stereo unspecified) | 4.26 |
| Cc1nc(CN2CCC(CNC(=O)Nc3ccccn3)CC2)oc1C | -3.5 |
| C1CCN(c2nc(N3CCOCC3)nc3[nH]nnc23)CC1 | 8.95 |
| O=C(CNc1cc(-n2cnnn2)ccc1F)Nc1ccccc1Cl | 11.7 |
| COc1ccc(C(=O)C2CCCN(c3cc(C#N)ccn3)C2)cc1F (stereo unspecified) | -0.0739 |
| OCCN1CC2(CCN(c3ccccc3)C2)C1 | 0.234 |
| O=C(NCCc1ccccn1)c1[nH]nc2c1CCCC2 | 8.41 |
| N#Cc1ccc(OCC(=O)N2CCCC(n3cccn3)C2)cc1 (stereo unspecified) | -2.83 |
| COc1nn(C)c2c1CCCN(C(=O)c1cccc(C)n1)C2 | -97.3 |
| CNc1cncc(C2CCCN2Cc2c[nH]cn2)n1 (stereo unspecified) | 0.192 |
